Experimental data taken from ChEMBL document CHEMBL5154945, “Discovery and Optimization of Pyrrolopyrimidine Derivatives as Selective Disruptors of the Perinucleolar Compartment, a Marker of Tumor Progression toward Metastasis” (J Med Chem, 2022).
Values joined by “and” are separate entries in the source; they are usually repeats but may differ in a detail not shown here. Equal values may be shown once.

How the values were obtained:
PC-3M = test: Anticancer activity in human PC-3M cells expressing PTB/GFP fusion protein assessed as perinucleolar compartment disassembly and measured after 24 hrs by Hoechst 33342 staining based microscopic method; type: functional, cell-based
In short: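 Imaged by high-content microscopy. Nuclei with PNC spots ≥3 and >0 scored positive. PNC prevalence % = PNC-positive nuclei/total nuclei ×100, normalized to DMSO (0% activity) and 0% PNC (−100%). IC50 from concentration-response.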

[1] = Permeability of the compound at pH 7.4 incubated for 30 mins by UV plate reader based PAMPA assay; settings: for Papp at 0.5 h: PAMPA, pH 7.4; for permeability: pampa, pH 7.4, 0.5 h
[2] = Microsomal stability in CD1 mouse liver microsomes assessed as half life measured upto 60 mins in presence of NADPH by LC-MS analysis; settings: for half-life at 1 h: CD1, mouse, liver microsomes; for t1/2: mouse, microsomes, 1 h
[3] = Kinetic solubility of compound
[4] = Cytotoxicity against human PC-3M cells expressing PTB/GFP fusion protein assessed as reduction in ATP level and measured after 24 to 48 hrs by ATPlite luminescence assay; type: toxicity, cell-based

Compound	IC50 (PC-3M; read-out: IC50) [µM]	IC50 (PC-3M; read-out: pIC50 (converted)) [µM]	Papp at 0.5 h [1] [×10⁻⁶ cm/s]	half-life at 1 h [2] [min]	permeability [1]	t1/2 [2] [min]	solubility kinetic [3]	IC50 [4] [µM]
N=c1c2c(-c3ccccc3)c(-c3ccccc3)n(CCc3ccccc3)c2ncn1CCCCO	4.47	4.47	> 1000	6.6	–	–	–	–
N=c1c2c(-c3ccccc3)c(-c3ccccc3)n(CCc3ccccc3)c2ncn1C1CCOCC1	0.96	10	–	–	> 1000 10^-6 cm/s	14.5	–	–
N=c1c2c(-c3ccccc3)c(-c3ccccc3)n(CCc3ccccc3)c2ncn1CC1CCOC1 (stereo not drawn)	–	10.7	–	–	> 1000 10^-6 cm/s	6.9	–	–
N=c1c2c(-c3ccccc3)c(-c3ccccc3)n(Cc3ccc(S(N)(=O)=O)cc3)c2ncn1C1CCOCC1	–	1.17	> 1000	–	–	70	–	–
CN(C)CCn1cnc2c(c(-c3ccccc3)c(-c3ccccc3)n2Cc2ccccc2)c1=N	–	2.95	–	–	1358 10^-6 cm/s	14.3	–	–
N=c1c2c(-c3ccccc3)c(-c3ccccc3)n(Cc3ccccc3)c2ncn1CC1CCCO1 (stereo not drawn)	–	9.33	–	–	> 1000 10^-6 cm/s	6.5	–	–
N=c1c2c(-c3ccccc3)c(-c3ccccc3)n(Cc3ccc(S(N)(=O)=O)cc3)c2ncn1CC1CCOCC1	–	25.1	–	–	< 1 10^-6 cm/s	8.3	–	–
N=c1c2c(-c3ccccc3)c(-c3ccccc3)n(Cc3ccccc3)c2ncn1CC1CCOCC1	–	10.7	–	–	> 1000 10^-6 cm/s	7.1	–	–
N=c1c2c(-c3ccccc3)c(-c3ccccc3)n(Cc3ccccc3)c2ncn1CC1COC1	> 20	–	7.2	113	–	–	–	–
N=c1c2c(-c3ccccc3)c(-c3ccccc3)n(Cc3ccccc3)c2ncn1[C@H](CO)Cc1ccccc1	> 20	–	–	–	< 1 10^-6 cm/s	5.5	–	–
N=c1c2c(-c3ccccc3)c(-c3ccccc3)n(CC3CC3)c2ncn1C1CCOCC1	–	0.832	–	–	> 1000 10^-6 cm/s	68	–	–
N=c1c2c(-c3ccccc3)c(-c3ccccc3)n(CCc3ccccc3)c2ncn1CC1CCOCC1	10	–	–	–	1229.2 10^-6 cm/s	7.3	–	–
COCCn1cnc2c(c(-c3ccccc3)c(-c3ccccc3)n2Cc2ccccc2)c1=N	–	9.33	–	–	> 1000 10^-6 cm/s	9.5	–	–
N=c1c2c(-c3ccccc3)c(-c3ccccc3)n(Cc3ccccc3)c2ncn1C1CCOCC1	0.32	0.316	–	–	> 1000 10^-6 cm/s	29.6	18 µM and 8.3 µg/mL	–
N=c1c2c(-c3ccccc3)c(-c3ccccc3)n(Cc3ccccc3)c2ncn1C[C@@H]1CCCC[C@H]1CO (relative stereo)	–	0.933	–	–	> 1000 10^-6 cm/s	17.4	–	–
Cc1c(C)n(Cc2ccccc2)c2ncn(C3CCOCC3)c(=N)c12	> 20	–	–	–	1683.3 10^-6 cm/s	26.9	–	–
N=c1c2c(-c3ccccc3)c(-c3ccccc3)n(Cc3ccccc3)c2ncn1CCCN1CCN(c2ccccc2)CC1	–	23.4	–	–	> 1000 10^-6 cm/s	14	–	–
N#Cc1c(-c2ccccc2)c(-c2ccccc2)n(Cc2ccccc2)c1N	> 20	–	–	–	62 10^-6 cm/s	13.3	–	–
COc1cccc2c1C(=O)c1c(O)c3c(c(O)c1C2=O)C[C@@](O)(C(=O)CO)C[C@@H]3O[C@H]1C[C@H](N)[C@H](O)[C@H](C)O1 [DOXORUBICIN]	0.86	–	–	–	–	–	–	0.66
N=c1c2c(-c3ccccc3)c(-c3ccccc3)n(Cc3ccccc3)c2ncn1[C@H]1CC[C@@H](O)CC1	–	0.832	–	–	> 1000 10^-6 cm/s	52.3	–	–
N=c1c2c(-c3ccccc3)c(-c3ccccc3)n(CC3CC3)c2ncn1CC1CCOCC1	–	33.9	–	–	> 1000 10^-6 cm/s	16.3	–	–
N=c1c2c3c(n(CCc4ccccc4)c2ncn1CCCO)CCCC3	> 20	–	883	4.5	–	–	–	–
N=c1c2c(-c3ccccc3)cn(Cc3ccccc3)c2ncn1CCO	> 20	–	–	–	1270.9 10^-6 cm/s	9.2	–	–
COc1ccc(Cn2c(-c3ccccc3)c(-c3ccccc3)c3c(=N)n(CC4CCCO4)cnc32)cc1 (stereo not drawn)	–	8.51	–	–	> 1000 10^-6 cm/s	9.4	–	–
COc1ccc(-c2c(-c3ccc(OC)cc3)n(Cc3ccccc3)c3ncn(C4CCOCC4)c(=N)c23)cc1	> 20	–	–	–	> 1000 10^-6 cm/s	58.7	–	–

Compound	IC50 (PC-3M; read-out: IC50) [µM]	IC50 (PC-3M; read-out: pIC50 (converted)) [µM]	Papp at 0.5 h [1] [×10⁻⁶ cm/s]	half-life at 1 h [2] [min]	permeability [1]	t1/2 [2] [min]	solubility kinetic [3]	IC50 [4] [µM]
N=c1c2c3c(n(CCc4ccccc4)c2ncn1[C@H]1CC[C@H](O)CC1)CCCC3	> 20	–	–	–	204.6 10^-6 cm/s	86.5	–	–
COc1ccc(-c2c(-c3ccc(OC)cc3)n(Cc3ccccc3)c3ncn([C@@H]4CCCC[C@H]4O)c(=N)c23)cc1 (mixture of isomers)	> 20	–	–	–	> 1000 10^-6 cm/s	29.2	–	–
N=c1c2c(-c3ccccc3)c(-c3ccccc3)n(CCc3ccccc3)c2ncn1CCO	–	1.32	–	–	> 1000 10^-6 cm/s	32.6	–	–
CN(C)CCCn1cnc2c(c(-c3ccccc3)c(-c3ccccc3)n2CCc2ccccc2)c1=N	12.6	–	–	–	294.4 10^-6 cm/s	77.9	–	–
N=c1c2c(-c3ccccc3)c(-c3ccccc3)n(Cc3ccc(OC(F)(F)F)cc3)c2ncn1[C@H]1CC[C@@H](O)CC1	–	3.39	–	120	1246.89 10^-6 cm/s	–	–	–
COc1ccc(CCn2cnc3c(c(-c4ccccc4)c(-c4ccccc4)n3Cc3ccccc3)c2=N)cc1OC	25.1	25.1	–	–	1196.9 10^-6 cm/s	12.1	–	–
N#Cc1c(-c2ccccc2)c(-c2ccccc2)n(Cc2ccccc2)c1/N=C/N[C@H]1CC[C@H](O)CC1	> 20	–	–	–	327.5 10^-6 cm/s	11.2	–	–
N=c1c2c(-c3ccccc3)c(-c3ccccc3)n(Cc3ccc(OC(F)(F)F)cc3)c2ncn1C1CCOCC1	–	0.955	–	–	> 1000 10^-6 cm/s	72	–	–
N=c1c2c(-c3ccccc3)c(-c3ccccc3)n(CCc3ccccc3)c2ncn1[C@H]1CC[C@H](O)CC1	–	0.339	–	120	> 1000 10^-6 cm/s	–	> 132 µM and > 65 µg/mL	–
N=c1c2c(-c3ccccc3)c(-c3ccccc3)n(Cc3ccccc3)c2ncn1[C@@H]1CCCC[C@H]1O (relative stereo)	–	0.501	–	–	> 1000 10^-6 cm/s	28.8	–	–
COc1ccc(-c2c(-c3ccc(OC)cc3)n(Cc3ccccc3)c3ncn(CCO)c(=N)c23)cc1	> 20	–	–	–	> 1000 10^-6 cm/s	73.2	–	–
N=c1c2c(-c3ccccc3)c(-c3ccccc3)n(Cc3ccccc3)c2ncn1CC1CCOC1 (stereo not drawn)	–	10.7	–	–	> 1000 10^-6 cm/s	5.3	–	–
N=c1c2c(-c3ccccc3)c(-c3ccccc3)n(Cc3ccccc3)c2ncn1CCCCO	–	4.27	–	–	> 1000 10^-6 cm/s	7.7	–	–
COc1ccc(-c2c(-c3ccc(OC)cc3)n(Cc3ccccc3)c3ncn(CC4CCOC4)c(=N)c23)cc1 (stereo not drawn)	> 20	–	–	–	> 1000 10^-6 cm/s	16.5	–	–
COc1ccc(Cn2c(-c3ccccc3)c(-c3ccccc3)c3c(=N)n([C@H]4CC[C@H](O)CC4)cnc32)cc1	–	0.158	–	120	> 1000 10^-6 cm/s	–	–	–
N=c1c2c(-c3ccccc3)c(-c3ccccc3)n(Cc3ccc(OC(F)(F)F)cc3)c2ncn1[C@H]1CC[C@H](O)CC1	–	0.631	–	120	1246.89 10^-6 cm/s	–	–	–
CN(C)CCCn1cnc2c(c(-c3ccccc3)c(-c3ccccc3)n2Cc2ccccc2)c1=N	12.6	12.6	320	120	–	–	–	–
N=c1c2c(-c3ccccc3)c(-c3ccccc3)n(Cc3ccccc3)c2ncn1C1CCC(=O)CC1	–	0.302	–	–	> 1000 10^-6 cm/s	38.2	75 µM and 36 µg/mL	–
CCOC(CCCn1cnc2c(c(-c3ccccc3)c(-c3ccccc3)n2Cc2ccccc2)c1=N)OCC	–	23.4	–	–	> 1000 10^-6 cm/s	4.3	–	–
Cc1c(C)n(Cc2ccccc2)c2ncn(CCCO)c(=N)c12	> 20	–	–	120	609.3 10^-6 cm/s	–	–	–
N=c1c2c(-c3ccccc3)c(-c3ccccc3)n(Cc3ccccc3)c2ncn1CCNc1ccncc1	–	6.61	–	–	445.1 10^-6 cm/s	29.9	–	–
N=c1c2c(-c3ccccc3)c(-c3ccccc3)n(Cc3ccccc3)c2ncn1CCO	–	0.832	–	–	> 1000 10^-6 cm/s	25.1	–	–
COc1ccc(Cn2c(-c3ccccc3)c(-c3ccccc3)c3c(=N)n(CCO)cnc32)cc1	2.83	2.82	> 1000	31.1	–	–	–	–
N=c1c2c(-c3ccccc3)c(-c3ccccc3)n(Cc3ccccc3)c2ncn1CCCCCO	–	3.16	–	–	> 1000 10^-6 cm/s	9	–	–
N=c1c2c(-c3ccccc3)c(-c3ccccc3)n(Cc3ccccc3)c2ncn1C[C@@H]1CCCC[C@H]1O (relative stereo)	–	2	–	–	> 1000 10^-6 cm/s	2.4	–	–
